# E-selectin induc = E-selectin induction in HUVECs, primary screen, imaging, HUVEC, immunofluorescence imaging, single point; P16581; normalized: neutral wells 0, TNF-alpha wells 100; activation, % at 7.58 µM; actives 0.37% (n = 260,000);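 active = mean E-selectin-positive cell signal at least 10% of the positive control, reached in at least 60% of replicates, without over 20% cell loss; inconclusive = no rule given, readout overlaps actives, possibly toxicity-flagged; inactive = the rest, including those meeting only one limit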
#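 System: HUVEC, human umbilical vein endothelial cells; quantity: 3,000 cells/well; buffer or medium: EGM-2 medium, gelatin-coated wells; dosing: single-point compound dose; detection: immunofluorescence imaging; evaluation: % PE-positive cells; benchmarks: TNF-alpha, DMSO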
# ERAP1 inh = human ERAP1 aminopeptidase inhibitors, primary screen, biochemical, single point, plate reader | Endoplasmic reticulum aminopeptidase 1 (Homo sapiens), Q9NZ08 | recombinant ERAP1, Leu-AMC fluorescence, 60 min | inhibition, % at 10.7 µM | actives 0.15% (n = 340,000);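 active = mean replicate inhibition of at least 30%, or all replicates individually reaching that 30% level; inactive = mean below 30% and not every replicate reaching it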
# Target sequence (Q9NZ08 whole entry, looked up): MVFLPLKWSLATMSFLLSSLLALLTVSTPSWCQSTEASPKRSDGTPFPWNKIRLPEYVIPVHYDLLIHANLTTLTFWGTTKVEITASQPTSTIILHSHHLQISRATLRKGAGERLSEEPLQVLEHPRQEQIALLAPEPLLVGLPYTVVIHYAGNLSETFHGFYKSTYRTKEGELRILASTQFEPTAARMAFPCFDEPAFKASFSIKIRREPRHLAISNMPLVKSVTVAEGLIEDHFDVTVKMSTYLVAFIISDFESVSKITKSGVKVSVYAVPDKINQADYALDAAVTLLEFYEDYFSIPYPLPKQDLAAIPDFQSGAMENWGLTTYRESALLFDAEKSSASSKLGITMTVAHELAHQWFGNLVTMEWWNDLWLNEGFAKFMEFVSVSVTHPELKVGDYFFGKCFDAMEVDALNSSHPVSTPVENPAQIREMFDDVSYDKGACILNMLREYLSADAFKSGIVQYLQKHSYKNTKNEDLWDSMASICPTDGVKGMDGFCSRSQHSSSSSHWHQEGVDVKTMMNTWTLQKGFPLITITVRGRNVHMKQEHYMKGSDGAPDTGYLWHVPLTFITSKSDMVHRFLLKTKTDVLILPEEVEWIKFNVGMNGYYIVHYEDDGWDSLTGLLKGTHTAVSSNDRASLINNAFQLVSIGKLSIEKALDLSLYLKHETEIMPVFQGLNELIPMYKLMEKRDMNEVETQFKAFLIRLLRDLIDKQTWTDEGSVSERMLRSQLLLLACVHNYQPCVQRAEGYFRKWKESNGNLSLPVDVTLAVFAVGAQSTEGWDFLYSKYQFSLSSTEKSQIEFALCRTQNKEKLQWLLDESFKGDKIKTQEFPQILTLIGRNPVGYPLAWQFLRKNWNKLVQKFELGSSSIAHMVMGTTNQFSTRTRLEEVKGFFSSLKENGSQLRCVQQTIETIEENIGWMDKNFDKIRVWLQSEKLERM
# miR-122 sensor = miR-122 Renilla sensor signal increase in Huh7, primary screen, miR-122 inhibitor project, cell-based, single point, plate reader; Huh7 miR-122 Renilla luciferase sensor, 48 h; neutral wells = 0, positive control = 100; activation (reporter increase), % at 12.5 µM; actives 0.3% (n = 340,000); AID 602342, 2012;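 active = mean replicate activation score at least 90 and every replicate individually at or above 90; inconclusive = only one of the two criteria met; inactive = neither criterion met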;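 also: higher luciferase means less miR-122 activity so hits act as miR-122 inhibitors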
# DENV2 CPE = inhibitors of DENV2 cytopathic effect, primary screen, cell-based, plate reader, single concentration; DENV2-infected cells, cytopathic effect rescue; CPE inhibition, % at 9.99 µM; AID 651640, 2012; actives 1.7% (n = 350,000); in the data active = CPE inhibition above about 20%, passing the limit was not always enough; inconclusive = no clear call, values can overlap the other calls; tested in BHK-21 cells
# CFTR F508del cor = F508del CFTR correction, initial screen, CFBE line, single point; CFBE cells, YFP halide quenching; stimulated with forskolin plus potentiator P3; % fluorescence drop versus neutral controls; activity (quench increase), % at 7.58 µM; actives 0.36% (n = 350,000); AID 720511, 2013;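 active = mean added fluorescence quench of at least 8% versus neutral control, with both replicates also reaching 8%; inconclusive = only one of the mean or replicate conditions met; inactive = mean below 8% and not both replicates reaching 8%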;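 also: cells transiently co-express mutant CFTR-F508del with the halide-sensitive YFP; corrector assay measuring rescue of mutant channel to the surface after 24 h compound exposure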
# GSIS activator = GLuc luminescence reporter in INS-1E cells, primary screen for activators of glucose-dependent secretion of insulin. INS-1E GLuc reporter insulin secretion, 2-3 h. activation, % at 16.6 µM. actives 0.61% (n = 370,000);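 active = lowest replicate activation of at least 40%, so every replicate reaches that level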
# A number is an active result; i = inactive; ? = inconclusive; nt = not tested or not shown. A selection: hits, their analogues and other compounds. The true share with any hit is near 2.6%.
SMILES,E-selectin induc,ERAP1 inh,miR-122 sensor,DENV2 CPE,CFTR F508del cor,GSIS activator
O=S(=O)(c1ccc(-c2ccccc2)cc1)N1[C@@H]2CNC[C@H]1C2c1ccc(-c2ccccc2)cc1 (stereo partly drawn),nt,nt,nt,nt,nt,i
CC(=O)N(C)C[C@H]1Oc2cc(-c3ccccc3)ccc2S(=O)(=O)N([C@@H](C)CO)C[C@@H]1C,i,i,i,33,nt,i
Cc1cc2[nH]c3c(c[n+](C)c4ccccc34)c2cc1C,nt,i,nt,i,24,i
O=C(N/N=C/c1ccc(F)cc1)c1cc(-c2ccco2)nc2ccccc12,nt,nt,i,nt,nt,nt
C[C@H]1CN([C@@H](C)CO)C(=O)Cc2cc(NC(=O)CCCCCC(=O)Nc3ccccc3N)ccc2O[C@H]1CN(C)Cc1ccc(C(F)(F)F)cc1,i,i,i,80,i,i
Cc1ccccc1S(=O)(=O)N1C[C@@H](O)COC[C@@H]2O[C@@H](CC(=O)N3CCCCC3)CC[C@H]21,i,i,i,i,i,i
COc1ccc(S(=O)(=O)NC2CC3CCC2C3)cc1 (stereo not drawn),i,i,i,i,i,i
CN1C(=O)c2cc(NC(=O)Cc3cccs3)ccc2OC[C@@H]2O[C@H](CC(=O)NCC3CCCCC3)CC[C@H]21,i,i,i,132,i,i
N#Cc1c(NC(=O)c2ccccc2)sc2c1CCC2,nt,nt,111,nt,nt,nt
Cc1ccc(CNc2nc(N)c([N+](=O)[O-])c(NCc3ccccc3)n2)cc1,i,nt,nt,nt,nt,126
COc1ccc2c3c([nH]c2c1)[C@H](CO)N(Cc1ccc(F)cc1)CC31CN(C)C1,nt,nt,nt,nt,nt,i
COc1cc(/C=C/C(=O)OCC(=O)Nc2cc(S(=O)(=O)N3CCCCC3)ccc2C)ccc1O,nt,i,nt,22,nt,i
C[C@@H]1CN([C@H](C)CO)C(=O)c2cc(NC(=O)Nc3ccc4c(c3)OCO4)ccc2O[C@H]1CN(C)S(=O)(=O)c1ccc(F)cc1,51,i,i,i,i,i
COCC(=O)N(C)C[C@H]1Oc2cc(-c3ccncc3)ccc2S(=O)(=O)N([C@H](C)CO)C[C@H]1C,i,i,i,74,i,i
CCC1=Nc2cc(C(=O)NCCN3CCOCC3)ccc2Sc2ccc(C)cc21,nt,i,i,i,i,i
CC(C)NC(=O)N(C)C[C@@H]1Oc2ccc(NS(=O)(=O)c3cccs3)cc2CC(=O)N([C@H](C)CO)C[C@H]1C,i,i,i,i,i,i
O=C(COC(=O)CN1C(=O)C2CCCCC2C1=O)Nc1cc(S(=O)(=O)N2CCOCC2)ccc1Cl (stereo not drawn),i,i,nt,88,i,i
OC(CNCCc1ccc(C(F)(F)F)cc1)COC(c1ccccc1)c1ccccc1 (stereo not drawn),i,i,nt,i,i,365
C[C@@H]1CCCCO[C@@H](CN(C)CC2CCCCC2)[C@H](C)CN([C@H](C)CO)C(=O)c2cc(NC(=O)Nc3cccc4ccccc34)ccc2O1,i,i,i,118,i,i
CN1C(=O)c2cc(NC(=O)NCc3ccccc3)ccc2OC[C@H]2O[C@H](CC(=O)NCC3CCCCC3)CC[C@H]21,i,i,i,98.2,i,i
CSc1ccc(/C=N/N(C)S(=O)(=O)c2ccc(C)cc2)cc1,i,i,i,i,i,121
O=C(C[C@@H]1CC[C@@H]2[C@H](COC[C@@H](O)CN2S(=O)(=O)c2ccc(Cl)cc2)O1)NCCN1CCCC1,i,i,i,27,i,i
O=C(NCc1ccco1)C1(S(=O)(=O)c2ccccc2)CC=CC1,i,i,i,41,i,i
C[C@H](CO)N1C[C@H](C)[C@H](CN(C)Cc2ccc(Cl)c(Cl)c2)Oc2c(NC(=O)CCCCCC(=O)Nc3ccccc3N)cccc2C1=O,410,i,nt,i,i,i
O=C(C[C@@H]1CC[C@H]2[C@@H](COC[C@@H](O)CN2C(=O)Nc2ccccc2)O1)NCCc1ccncc1,i,i,i,i,i,i
SMILES,E-selectin induc,ERAP1 inh,miR-122 sensor,DENV2 CPE,CFTR F508del cor,GSIS activator
CCOc1ccccc1-n1nnnc1SCC(=O)N1CCCC1=O,nt,i,i,i,i,51
COc1ccc(C#Cc2cnc3c(c2)C(=O)N([C@@H](C)CO)C[C@H](C)[C@H](CN(C)C(=O)c2ccccc2F)O3)cc1,i,i,i,i,i,i
O=C1NC(Cc2ccccc2)c2nc3ccc(Cl)cc3c(=O)n2-c2cc(Cl)ccc21 (stereo not drawn),i,nt,nt,i,i,i
O=C(C[C@H]1CC[C@@H]2[C@H](COC[C@@H](O)CN2S(=O)(=O)c2ccc(Cl)cc2)O1)NCCN1CCCC1,i,i,i,i,i,i
C/C=C/c1ccc([C@H]2[C@@H](CO)N(C(=O)C3CC3)C23CN(C(=O)NC(C)C)C3)cc1,i,i,nt,105,i,i
O=C(C1CCOCC1)N1CC[C@@H]2[C@H]1c1cc(-c3cccc(F)c3)ccc1N[C@@H]2CO,i,i,i,88,i,i
O=C(Cc1ccccn1)N[C@@H]1CC[C@@H](CCn2cc(-c3ccc(F)cc3)nn2)O[C@@H]1CO,i,i,nt,i,i,i
COC(=O)c1ccc(N)cc1O,nt,nt,i,nt,nt,nt
C/C=C/c1ccc2c(c1)O[C@@H](CN(C)C(=O)Nc1ccc(F)cc1)[C@H](C)CN([C@H](C)CO)S2(=O)=O,i,i,i,i,i,i
CN(Cc1cccs1)C(=O)c1ccc(S(=O)(=O)N2CCCCC2)cc1,nt,i,nt,i,i,i
COc1ccc(C(=O)NCCOc2cccc(Oc3ccccc3)c2)cc1OC,i,i,i,48,i,i
O=C(O)c1ccc(-n2nnnc2SCc2cccc(Br)c2)cc1,i,i,i,i,i,63
N#Cc1c(NC(=O)c2cccnc2)sc2c1CCC2,nt,nt,i,nt,nt,nt
C[C@H]1CN([C@@H](C)CO)C(=O)c2cc(NC(=O)c3ccncc3)ccc2O[C@H]1CN(C)Cc1ccncc1,i,i,i,i,i,i
CC(CN1CCN(Cc2ccccc2)CC1)c1ccccc1 (stereo not drawn),i,i,i,i,i,i
COc1cc(OC)cc(-c2c(C#Cc3ccsc3)c3cc(-c4cc(OC)c(OC)c(OC)c4)ccc3n2C)c1,i,i,i,38,i,i
Cc1cc2c(OCC(O)CNC(C)(C)C)cccc2[nH]1 (stereo not drawn),nt,nt,i,nt,nt,nt

# Bioassay records as filed in PubChem BioAssay.
